From paper PMC9073132 (Journal of Pharmaceutical Analysis, 2021)
Where two headings read alike, the source gives them in different places.

Assay type: in vivo, Wistar rats
Settings: for Detection in rat plasma samples over the sampling period (LC-MS/MS quantitation): concentrations lower than LLOQ
Summary of the method: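 Male Wistar rats (200 ± 20 g) were acclimated 7 days with food and water ad libitum. Crude extract, predissolved in 0.5% DMSO and dispersed in 5 mg/mL sodium carboxymethylcellulose, was given intragastrically at 200 mg/kg. Heparinized blood was taken on ice at 0–24 h (12 points) and spun; plasma was held at −20 °C. Plasma (100 μL) plus IS was extracted with ethyl acetate, then 14 bufadienolides quantified by UHPLC-MS/MS against LLOQ.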

[1] = intragastric crude VB extract 200 mg/kg
[2] = male, Wistar, rat, plasma, po, 200 mg/kg
[3] = rat plasma, intragastric crude VB extract 200 mg/kg, n=4

Compound | Detection in rat plasma samples over the sampling period (LC-MS/MS quantitation) [1] | AUC(0-t) [2] [ng·h/mL] | Cmax [2] [ng/mL] | MRT last [2] [h] | Tmax [2] [h] | half-life [2] [h] | AUC(0-t) [3] [ng·h/mL] | Cmax [3] [ng/mL] | MRT(0-t) [3] [h] | Tmax [3] [h] | t1/2 [3] [h]
C[C@]12CC[C@H]3[C@@H](CC[C@@H]4C[C@@H](O)CC[C@@]43C=O)[C@]13O[C@@H]3CC2c1ccc(=O)oc1 (stereo partly drawn) [CS16, resibufagin] | not detected |  |  |  |  |  |  |  |  |  | 
C[C@]12CC[C@H](O)C[C@@]1(O)CC[C@@H]1[C@@H]2CC[C@]2(C)[C@@H](c3ccc(=O)oc3)CC[C@]12O [CS14, telocinobufagin] |  | 7.22 ± 0.428 | 4.84 ± 1.09 | 0.932 ± 0.129 | 0.521 ± 0.315 | 1.88 ± 1.19 |  |  |  |  | 
C[C@]12CC[C@H](O)C[C@H]1CC[C@@H]1[C@@H]2CC[C@]2(C)[C@@H](c3ccc(=O)oc3)C[C@H]3O[C@]132 [CS22, resibufogenin] |  | 4.53 ± 0.701 | 3.79 ± 3.78 | 0.836 ± 0.141 | 0.333 ± 0.204 | 1.2 ± 0.477 |  |  |  |  | 
C[C@]12CC[C@H](O)C[C@H]1CC[C@@H]1[C@@H]2C(=O)[C@H](O)[C@]2(C)[C@@H](c3ccc(=O)oc3)CC[C@]12O [CS01, pseudobufarenogin] |  |  |  |  |  |  | 276.956 ± 60.642 | 67.225 ± 14.218 | 4.614 ± 0.481 | 0.75 ± 0 | 3.944 ± 1.276
C[C@]12CC[C@H](O)C[C@H]1CC[C@@H]1[C@@H]2[C@H](O)C(=O)[C@]2(C)[C@@H](c3ccc(=O)oc3)CC[C@]12O [CS03, arenobufagin] |  |  |  |  |  |  | 1487.316 ± 407.361 | 466.5 ± 116.920 | 3.338 ± 1.011 | 0.938 ± 0.125 | 4.537 ± 2.442
C[C@]12CC[C@H]3[C@@H](CC[C@]4(O)C[C@@H](O)CC[C@]34C=O)[C@@]1(O)CC[C@@H]2c1ccc(=O)oc1 [CS04, hellebrigenin] |  |  |  |  |  |  | 104.246 ± 20.661 | 13.35 ± 2.243 | 6.478 ± 1.035 | 1.438 ± 0.657 | 4.884 ± 2.116
CC(=O)O[C@H]1[C@H]2O[C@]23[C@@H]2CC[C@]4(O)C[C@@H](O)CC[C@]4(C)[C@H]2CC[C@]3(C)[C@H]1c1ccc(=O)oc1 [CS19, cinobufotalin] | not detected |  |  |  |  |  |  |  |  |  | 
C[C@]12CC[C@H](O)C[C@H]1CC[C@@H]1[C@@H]2[C@H](O)C[C@]2(C)[C@@H](c3ccc(=O)oc3)CC[C@]12O [CS36, gamabufotalin] |  | 223 ± 11.3 | 84.4 ± 4 | 2.5 ± 0.603 | 0.812 ± 0.125 | 2.82 ± 1.27 |  |  |  |  | 
CC(=O)O[C@H]1[C@H]2O[C@]23[C@@H]2CC[C@]4(O)C[C@@H](O)CC[C@]4(C=O)[C@H]2CC[C@]3(C)[C@H]1c1ccc(=O)oc1 [CS11, 19-oxocinobufotalin] |  |  |  |  |  |  | 3.669 ± 0.511 | 2.752 ± 0.814 | 0.942 ± 0.05 | 0.562 ± 0.239 | 2.614 ± 2.802
CC(=O)O[C@H]1[C@H]2O[C@]23[C@@H]2CC[C@@H]4C[C@@H](O)CC[C@]4(C)[C@H]2CC[C@]3(C)[C@H]1c1ccc(=O)oc1 [CS23, cinobufagin] |  | 5.2 ± 2.83 | 7.29 ± 10.4 | 0.913 ± 0.23 | 0.833 ± 0.825 | 1.32 ± 0.526 |  |  |  |  | 
C[C@]12CC[C@H](O)C[C@H]1CC[C@@H]1[C@@H]2CC[C@]2(C)[C@@H](c3ccc(=O)oc3)[C@@H](O)[C@H]3O[C@]132 [CS30, desacetylcinobufagin] |  | 104 ± 6.06 | 24.1 ± 2.27 | 4.67 ± 1.01 | 0.875 ± 0.25 | 10.8 ± 5.24 |  |  |  |  | 
CC(=O)O[C@H]1[C@H]2O[C@]23[C@@H]2CC[C@@H]4C[C@@H](O)CC[C@]4(C=O)[C@H]2CC[C@]3(C)[C@H]1c1ccc(=O)oc1 [CS17, 19-oxocinobufagin] | not detected |  |  |  |  |  |  |  |  |  | 
CC(=O)O[C@H]1C[C@]2(O)[C@@H]3CC[C@@H]4C[C@@H](O)CC[C@]4(C)[C@H]3CC[C@]2(C)[C@H]1c1ccc(=O)oc1 [CS15, bufotalin] | not detected |  |  |  |  |  |  |  |  |  | 
C[C@]12CC[C@H](O)C[C@H]1CC[C@@H]1[C@@H]2CC[C@]2(C)[C@@H](c3ccc(=O)oc3)CC[C@]12O [CS21, bufalin] |  | 17 ± 1.76 | 7.08 ± 1.85 | 1.48 ± 0.115 | 0.396 ± 0.292 | 1.77 ± 0.821 |  |  |  |  | 
